Assay results taken from ChEMBL document CHEMBL4422632, “Design of Novel Inhibitors of Human Thymidine Phosphorylase: Synthesis, Enzyme Inhibition, in Vitro Toxicity, and Impact on Human Glioblastoma Cancer” (J Med Chem, 2019).
Calls of active or inactive are those of the source. The rule behind the calls is not given here.

Columns and labels:
[1] = Cytotoxicity against mouse RAW264.7 cells assessed as cell viability at 100 uM after 72 hrs by neutral red uptake-based assay relative to control; conditions: read-out: Activity
In short: (§1)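 Cells kept in DMEM with 10% heat-inactivated FBS, 1% penicillin-streptomycin and 0.1% fungizone at 37 °C, 5% CO₂. U-87 MG seeded at 2 x 10^3 cells/well, RAW 264.7 at 5 x 10^2, adhered 24 h, then exposed 72 h. MTT: 1 mg/mL for 3 h, formazan in DMSO, A595. NRU: 25 μg/mL dye, 3 h, ethanol:acetic acid:water desorb. Untreated wells = 100%; three to five independent experiments in triplicate.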

[2] = Cytotoxicity against mouse RAW264.7 cells assessed as cell viability at 1000 uM after 72 hrs by MTT assay relative to control; format: cell-based; conditions: read-out: Activity; in short: as §1
[3] = Cytotoxicity against mouse RAW264.7 cells assessed as cell viability at 1000 uM after 72 hrs by neutral red uptake-based assay relative to control; conditions: read-out: Activity; in short: as §1
[4] = Cytotoxicity against human HaCaT cells assessed as cell viability at 250 uM after 72 hrs by MTT assay relative to control; format: cell-based; conditions: read-out: Activity
In short: (§2)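 Cells grown in DMEM with 10% FBS at 37 °C, 5% CO₂; seeded 2 x 10³ cells/well, adhered 24 h, then exposed 72 h. MTT: 1 mg/mL for 3 h, formazan in DMSO, absorbance 595 nm. NRU: neutral red 25 µg/mL in serum-free medium for 3 h, desorbed in ethanol:acetic acid:water. Viability as % of untreated control; mean ± SEM of three to five independent experiments in triplicate.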

[5] = Cytotoxicity against human HaCaT cells assessed as cell viability at 500 uM after 72 hrs by neutral red uptake-based assay relative to control; conditions: read-out: Activity; in short: as §2
[6] = Cytotoxicity against mouse RAW264.7 cells assessed as cell viability at 50 uM after 72 hrs by neutral red uptake-based assay relative to control; conditions: read-out: Activity; in short: as §1
[7] = Cytotoxicity against human HaCaT cells assessed as cell viability at 500 uM after 72 hrs by MTT assay relative to control; format: cell-based; conditions: read-out: Activity; in short: as §2
[8] = Cytotoxicity against human HepG2 cells assessed as cell viability at 1000 uM after 72 hrs by neutral red uptake-based assay relative to control; conditions: read-out: Activity; in short: as §2
[9] = Cytotoxicity against African green monkey Vero cells assessed as cell viability at 25 uM after 72 hrs by MTT assay relative to control; format: cell-based; conditions: chlorocebus sabaeus, read-out: Activity; in short: as §2
HepG2 = assay: Genotoxicity in human HepG2 cells assessed as induction of DNA-strand breaks at 1000 uM after 24 hrs by alkaline comet assay; format: toxicity, cell-based; conditions: hepg2, 24 h
In short: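 HepG2 seeded at 5 x 10^4 cells/well for 24 h, then exposed 24 h at 250, 500 and 1,000 μM. Alkaline comet assay: lysis 24 h, unwinding in 300 mM NaOH/1 mM EDTA (pH > 13) at 4 °C for 20 min, electrophoresis 20 min at 25 V, silver staining. MMS 100 µM as positive control. 100 cells scored 0–4 for a damage index of 0–400. Mean ± SEM of three experiments.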

[10] = Cytotoxicity against human U87MG cells assessed as cell viability at 1000 uM after 72 hrs by neutral red uptake-based assay relative to control; parameters: species or system U-87MG ATCC; conditions: read-out: Activity; in short: as §1
[11] = AUCt in CF1 mouse at 50 mg/kg, ip by non-compartmental analysis; format: ADME, organism-based; conditions: in vivo
In short: (§3)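 Male CF1 mice received a single ip injection of 50 mg/kg in 0.9% saline; 3 animals per time point, killed 0.03, 0.08, 0.25, 0.5, 1 and 2 h after dosing; blood collected in heparin tubes.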

Cytochrome P450 2D6 = Cytochrome P450 2D6 (Homo sapiens, UniProt P10635); assay: Inhibition of CYP2D6 in human liver microsomes by HPLC-MS/MS analysis; format: ADME
[12] = Cytotoxicity against African green monkey Vero cells assessed as cell viability at 500 uM after 72 hrs by neutral red uptake-based assay relative to control; conditions: chlorocebus sabaeus, read-out: Activity; in short: as §2
[13] = Cytotoxicity against human HaCaT cells assessed as cell viability at 25 uM after 72 hrs by neutral red uptake-based assay relative to control; conditions: read-out: Activity; in short: as §2
[14] = Cytotoxicity against human HaCaT cells assessed as cell viability at 1000 uM after 72 hrs by MTT assay relative to control; format: cell-based; conditions: read-out: Activity; in short: as §2
[15] = Cmax in CF1 mouse at 50 mg/kg, ip by non-compartmental analysis; format: ADME, organism-based; parameters: dose 50 mg/kg, route intraperitoneal; conditions: in vivo; in short: as §3
[16] = Half life in human liver S9 fraction at 2 uM up to 30 mins in presence of NADPH by HPLC-MS/MS analysis; format: ADME, subcellular
[17] = Cytotoxicity against human HepG2 cells assessed as cell viability at 500 uM after 72 hrs by neutral red uptake-based assay relative to control; conditions: read-out: Activity; in short: as §2
[18] = Cytotoxicity against human U87MG cells assessed as cell viability at 100 uM after 72 hrs by neutral red uptake-based assay relative to control; parameters: species or system U-87MG ATCC; conditions: read-out: Activity; in short: as §2
U-87 MG = assay: Anti-angiogenic activity in tumor of human U87MG cells xenografted in nude BALB/c mouse assessed as reduction in CD31 staining at 50 mg/kg, ip administered for 14 days by immunohistochemistry; format: functional, organism-based; conditions: U-87MG ATCC
In short: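 Male nude mice bearing subcutaneous right-flank xenografts of 5 x 10⁵ U-87 MG cells; dosing began at about 50 mm³ tumors, ip daily for 14 days. Tumors formalin-fixed, paraffin sections 3 µm; citrate pH 6 antigen retrieval at 95-98 °C; primary antibody overnight at 4 °C, HRP secondary, DAB. Positive area quantified by optical density at x200, 4 images per tumor; mean ± SEM, one-way ANOVA with Dunnett.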

[19] = Cytotoxicity against mouse RAW264.7 cells assessed as cell viability at 50 uM after 72 hrs by MTT assay relative to control; format: cell-based; conditions: read-out: Activity; in short: as §1
[20] = Cytotoxicity against mouse RAW264.7 cells assessed as cell viability at 250 uM after 72 hrs by MTT assay relative to control; format: cell-based; conditions: read-out: Activity; in short: as §1
[21] = Cytotoxicity against African green monkey Vero cells assessed as cell viability at 50 uM after 72 hrs by MTT assay relative to control; format: cell-based; conditions: chlorocebus sabaeus, read-out: Activity; in short: as §2
[22] = Cytotoxicity against African green monkey Vero cells assessed as cell viability at 50 uM after 72 hrs by neutral red uptake-based assay relative to control; conditions: chlorocebus sabaeus, read-out: Activity; in short: as §2
[23] = Cytotoxicity against human U87MG cells assessed as cell viability at 1000 uM after 72 hrs by MTT assay relative to control; format: cell-based, U-87MG ATCC; conditions: read-out: Activity; in short: as §2
[24] = Cytotoxicity against mouse RAW264.7 cells assessed as cell viability at 25 uM after 72 hrs by MTT assay relative to control; format: cell-based; conditions: read-out: Activity; in short: as §1
[25] = Elimination half life in CF1 mouse at 50 mg/kg, ip by non-compartmental analysis; format: ADME, organism-based; conditions: in vivo
[26] = Cytotoxicity against human HaCaT cells assessed as cell viability at 50 uM after 72 hrs by neutral red uptake-based assay relative to control; conditions: read-out: Activity; in short: as §2
[27] = Cytotoxicity against African green monkey Vero cells assessed as cell viability at 25 uM after 72 hrs by neutral red uptake-based assay relative to control; conditions: chlorocebus sabaeus, read-out: Activity; in short: as §2
[28] = Cytotoxicity against human HepG2 cells assessed as cell viability at 25 uM after 72 hrs by neutral red uptake-based assay relative to control; conditions: read-out: Activity; in short: as §2
[29] = Cytotoxicity against mouse RAW264.7 cells assessed as cell viability at 25 uM after 72 hrs by neutral red uptake-based assay relative to control; conditions: read-out: Activity; in short: as §1

Cytochrome P450 2D6, sequence (P10635 whole entry): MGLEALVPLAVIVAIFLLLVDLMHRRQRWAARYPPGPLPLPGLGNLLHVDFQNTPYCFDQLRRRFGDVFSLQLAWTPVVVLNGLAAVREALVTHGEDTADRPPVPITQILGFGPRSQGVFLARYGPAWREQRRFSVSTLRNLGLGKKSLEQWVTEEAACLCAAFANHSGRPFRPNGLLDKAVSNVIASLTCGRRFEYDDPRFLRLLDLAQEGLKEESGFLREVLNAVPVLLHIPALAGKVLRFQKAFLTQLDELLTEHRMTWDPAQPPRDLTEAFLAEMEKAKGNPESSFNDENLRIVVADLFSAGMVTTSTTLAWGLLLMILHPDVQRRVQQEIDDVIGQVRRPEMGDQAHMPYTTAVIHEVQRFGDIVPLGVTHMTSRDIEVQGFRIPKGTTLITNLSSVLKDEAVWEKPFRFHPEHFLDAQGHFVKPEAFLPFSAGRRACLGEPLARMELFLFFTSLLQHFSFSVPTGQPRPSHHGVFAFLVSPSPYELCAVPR

AUC(0-t) [11]: 16900 ng·h/mL
IC50 (Cytochrome P450 2D6): > 100 µM
Cmax [15]: 34.8 µg/mL
half-life at 2 µM [16]: 28.1 min
beta t1/2 [25]: 30 min
Structure (SMILES): O=c1[nH]c(CNC(CO)CO)c(I)c(=O)[nH]1
viability at 72 h, 100 µM [1]: 97%
viability at 72 h, 1000 µM [2]: 72%
viability at 72 h, 1000 µM [3]: 48%
viability at 72 h, 250 µM [4]: 96%
viability at 72 h, 500 µM [5]: 95%
viability at 72 h, 50 µM [6]: 102%
viability at 72 h, 500 µM [7]: 93%
viability at 72 h, 1000 µM [8]: 81%
viability at 72 h, 25 µM [9]: 101%
Activity (HepG2): Non-Toxic
viability at 72 h, 1000 µM [10]: 72%
viability at 72 h, 500 µM [12]: 90%
viability at 72 h, 25 µM [13]: 100%
viability at 72 h, 1000 µM [14]: 81%
viability at 72 h, 500 µM [17]: 96%
viability at 72 h, 100 µM [18]: 104%
Activity (U-87 MG): Active
viability at 72 h, 50 µM [19]: 99%
viability at 72 h, 250 µM [20]: 95%
viability at 72 h, 50 µM [21]: 97%
viability at 72 h, 50 µM [22]: 112%
viability at 72 h, 1000 µM [23]: 83%
viability at 72 h, 25 µM [24]: 103%
viability at 72 h, 50 µM [26]: 110%
viability at 72 h, 25 µM [27]: 108%
viability at 72 h, 25 µM [28]: 102%
viability at 72 h, 25 µM [29]: 105%
